Where a chain is given by its changes, count along the chain named.
Columns and labels:
Cynomolgus monkey [1] = assay: Inhibition of renin in po dosed furosemide pretreated cynomolgus monkey plasma after 1 to 24 hrs; assay type: functional, organism-based; details: Macaca fascicularis
In short: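 Cynomolgus monkeys pretreated with furosemide given single oral dose 1, 3 or 10 mg/kg or vehicle 1% methylcellulose. Venous blood into EDTA-2Na tubes at 1, 2, 4, 8, 24 h, chilled, centrifuged cold, plasma frozen; plasma renin activity by radioimmunoassay.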

Rattus norvegicus = assay: Cardiotoxicity in Sprague-Dawley rat electrophysiology model assessed as QRS complex abnormalities at 10 mg/kg, iv by ECG analysis; assay type: toxicity, organism-based; parameters: dose 10 mg/kg, route intravenous; details: in vivo
In short: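 Male Sprague-Dawley rats anesthetized with inactin 100 mg/kg ip; surface lead II ECG recorded continuously. Compounds given as iv bolus via right jugular vein catheter after stabilization; QRS complex abnormality scored as no, moderate or severe change; n = 2 at 10 mg/kg.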

Renin [2] = molecular target: T1, Renin (Homo sapiens, UniProt P00797); assay: Inhibition of human recombinant renin using Arg-Glu(EDANS)-Ile-His-Pro-Phe-His-Leu-Val-Ile-His-Thr-Lys (DABCYL)-Arg as substrate incubated for 10 mins prior to substrate addition measured after 90 mins by fluorescence assay
T1 sequence (P00797 whole entry): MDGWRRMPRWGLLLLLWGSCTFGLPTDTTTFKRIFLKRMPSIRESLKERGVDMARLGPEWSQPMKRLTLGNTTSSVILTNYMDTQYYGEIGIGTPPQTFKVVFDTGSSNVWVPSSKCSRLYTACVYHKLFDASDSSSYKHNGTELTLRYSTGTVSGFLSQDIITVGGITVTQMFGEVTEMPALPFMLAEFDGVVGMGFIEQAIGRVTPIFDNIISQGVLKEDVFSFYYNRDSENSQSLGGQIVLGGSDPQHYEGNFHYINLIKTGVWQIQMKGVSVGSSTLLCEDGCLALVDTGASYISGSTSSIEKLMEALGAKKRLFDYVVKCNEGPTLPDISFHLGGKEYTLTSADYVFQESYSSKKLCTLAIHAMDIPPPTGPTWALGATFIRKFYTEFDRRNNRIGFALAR
In short: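 Trypsin-activated recombinant human renin in 50 mM Tris-HCl pH 7.9, 100 mM NaCl, preincubated with compound 10 min at room temperature; FRET substrate Arg-Glu(EDANS)…Lys(DABCYL)-Arg added, 90 min at 37 °C.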

Canis familiaris [3] = assay: Cardiotoxicity in anesthetized beagle dog assessed as change in QRS width at 0.5 mg/kg/min, iv after 30 mins relative to baseline; assay type: toxicity, organism-based, Canis lupus familiaris; parameters: route intravenous; details: in vivo, 0.5 h
In short: (§1)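 Anesthetized dogs; after ECG parameters stabilized, compound infused iv continuously at 0.5 mg/kg/min for 1 h. ECG changes at 30 min as % change from baseline; 2 mL blood drawn from left femoral artery for plasma drug concentration.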

[4] = molecular target: Voltage-gated inwardly rectifying potassium channel KCNH2 (Homo sapiens, UniProt Q12809); assay: Inhibition of human ERG channel expressed in CHOK1 cells at 100 uM after 5 mins by patch clamp technique; assay type: cell-based; details: cho-k1, 5 min
In short: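 CHO-K1 cells stably expressing hERG; automated patch clamp. Holding −80 mV, step to +50 mV for 2 s, then −40 mV for 2 s; tail peak current measured. Compound incubated 5 min.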

Renin [5] = molecular target: T2, Renin (Macaca fascicularis, UniProt Q6DLS0); assay: Inhibition of renin in cynomolgus monkey plasma after 1 hr by RIA
T2 sequence (Q6DLS0 whole entry): T1 sequence (P00797 whole entry) with T68A, I214L, S235A
In short: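 Pooled mixed-gender EDTA cynomolgus monkey plasma with pH adjusting solution and Inhibitor A, compound in 1% DMSO final, incubated 1 h at 37 °C. Angiotensin I by competitive RIA; uninhibited and 4 °C controls define % inhibition; IC50 from four-parameter fit; ratio is compound IC50 over aliskiren IC50 in same plasma batch; ≥2 replicates.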

Canis familiaris [6] = assay: Cardiotoxicity in anesthetized beagle dog assessed as change in QTc interval at 0.5 mg/kg/min, iv after 30 mins relative to baseline; assay type: toxicity, organism-based, Canis lupus familiaris; parameters: route intravenous; details: in vivo, 0.5 h; in short: as §1
Oryctolagus cuniculus [7] = organism: Oryctolagus cuniculus; assay: Cardiotoxicity in New Zealand White rabbit heart assessed as change in QTc interval at 100 uM after 20 mins relative to baseline; assay type: toxicity; details: ex_vivo
In short: (§2)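 Isolated Langendorff-perfused hearts from female NZW rabbits anesthetized with thiopental 30 mg/kg iv; heart excised into chilled Krebs-Henseleit solution. After parameters stabilized, compound perfused at 10, 30 and 100 µM for 20 min; ECG changes expressed as % change from baseline.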

Cynomolgus monkey [8] = assay: Inhibition of renin in po dosed furosemide pretreated cynomolgus monkey assessed as reduction in mean arterial blood pressure; assay type: functional, organism-based; details: Macaca fascicularis
In short: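 Conscious freely moving telemetered cynomolgus monkeys (n = 6), furosemide 5 mg/kg/day im for 3 days before dosing; fasted from morning, fed ≥8 h post-dose. Oral 1, 3, 10 mg/kg or 1% methylcellulose, crossover design; arterial pressure recorded from −3 to 24 h; hourly mean MAP; mean ± SEM.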

Oryctolagus cuniculus [9] = assay: Cardiotoxicity in anesthetized New Zealand White rabbit assessed as change in QTc interval at 1 mg/kg/min, iv after 10 mins relative to baseline; assay type: toxicity, organism-based; parameters: route intravenous; details: in vivo
In short: (§3)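 Female NZW rabbits anesthetized with ketamine 35 mg/kg ip plus xylazine 5 mg/kg ip, tracheotomized, ventilated with room air. ECG and systemic pressure monitored; HR, PR, QRS, QT, QTc quantified. After stabilization, continuous iv infusion 1 mg/kg/min for 1 h; values at 10 min as % change from baseline.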

Oryctolagus cuniculus [10] = assay: Cardiotoxicity in anesthetized New Zealand White rabbit assessed as change in QRS width at 1 mg/kg/min, iv after 10 mins relative to baseline; assay type: toxicity, organism-based; parameters: route intravenous; details: in vivo; in short: as §3
[11] = molecular target: T3, Renin (Macaca fascicularis) (UniProt Q6DLS0); assay: Ratio of compound IC50 to aliskiren IC50 for renin in cynomolgus monkey plasma
T3 sequence (whole entry): T1 sequence (P00797 whole entry) with T68A, I214L, S235A

[12] = Plasma concentration in beagle dog at 0.5 mg/kg/min, iv after 30 mins; assay type: ADME, organism-based, Canis lupus familiaris; parameters: route intravenous; in short: as §1
Oryctolagus cuniculus [13] = assay: Cardiotoxicity in anesthetized New Zealand White rabbit assessed as change in heart rate at 1 mg/kg/min, iv after 10 mins relative to baseline; assay type: toxicity, organism-based; parameters: route intravenous; details: in vivo; in short: as §3
Canis familiaris [14] = assay: Cardiotoxicity in anesthetized beagle dog assessed as change in heart rate at 0.5 mg/kg/min, iv after 30 mins relative to baseline; assay type: toxicity, organism-based, Canis lupus familiaris; parameters: route intravenous; details: in vivo, 0.5 h; in short: as §1
Oryctolagus cuniculus [15] = assay: Cardiotoxicity in anesthetized New Zealand White rabbit assessed as change in […] at 1 mg/kg/min, iv after 10 mins relative to baseline; assay type: toxicity, organism-based; parameters: route intravenous; details: in vivo; in short: as §3
Heart = assay: Cardiotoxicity in New Zealand White rabbit heart assessed as change in heart rate at 100 uM after 20 mins relative to baseline; assay type: toxicity, tissue-based, Oryctolagus cuniculus; in short: as §2

Sequence of Voltage-gated inwardly rectifying potassium channel KCNH2 (Q12809 whole entry): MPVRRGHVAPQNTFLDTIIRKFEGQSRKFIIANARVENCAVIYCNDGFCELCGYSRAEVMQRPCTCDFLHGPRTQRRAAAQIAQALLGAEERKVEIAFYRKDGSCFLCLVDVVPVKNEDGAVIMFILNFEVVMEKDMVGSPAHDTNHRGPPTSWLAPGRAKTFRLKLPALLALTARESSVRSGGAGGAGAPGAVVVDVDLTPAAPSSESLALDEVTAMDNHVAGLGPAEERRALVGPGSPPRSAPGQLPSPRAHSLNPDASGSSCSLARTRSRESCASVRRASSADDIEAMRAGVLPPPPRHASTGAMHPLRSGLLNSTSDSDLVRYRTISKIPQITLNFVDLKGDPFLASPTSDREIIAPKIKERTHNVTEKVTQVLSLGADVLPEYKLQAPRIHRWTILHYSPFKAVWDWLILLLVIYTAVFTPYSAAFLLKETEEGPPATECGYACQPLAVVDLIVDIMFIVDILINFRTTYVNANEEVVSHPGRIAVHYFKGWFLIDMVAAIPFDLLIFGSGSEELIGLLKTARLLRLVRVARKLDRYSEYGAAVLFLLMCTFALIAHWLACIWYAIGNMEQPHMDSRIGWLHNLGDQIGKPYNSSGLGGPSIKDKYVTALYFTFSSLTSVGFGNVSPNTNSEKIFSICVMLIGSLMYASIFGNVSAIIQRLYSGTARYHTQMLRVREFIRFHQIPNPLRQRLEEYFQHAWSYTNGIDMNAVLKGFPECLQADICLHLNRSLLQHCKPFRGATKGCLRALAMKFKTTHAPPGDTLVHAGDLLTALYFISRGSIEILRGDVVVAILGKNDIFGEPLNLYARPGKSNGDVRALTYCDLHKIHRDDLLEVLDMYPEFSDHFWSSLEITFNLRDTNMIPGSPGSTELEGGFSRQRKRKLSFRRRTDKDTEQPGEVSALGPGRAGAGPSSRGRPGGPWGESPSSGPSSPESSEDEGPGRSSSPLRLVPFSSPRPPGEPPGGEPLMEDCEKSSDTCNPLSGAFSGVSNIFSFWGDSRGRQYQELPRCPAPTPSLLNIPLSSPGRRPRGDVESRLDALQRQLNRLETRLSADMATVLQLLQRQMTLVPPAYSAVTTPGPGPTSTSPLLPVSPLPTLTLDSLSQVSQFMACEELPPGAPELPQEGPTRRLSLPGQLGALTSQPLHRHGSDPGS

CC[C@H](C[C@H](O)[C@@H](N)CN1CC(=O)N(c2ccccc2Cl)CC1(C)C)C(=O)N[C@H]1C2CC3CC1C[C@](O)(C3)C2.O=C(O)/C=C/C(=O)O
inhibition (Cynomolgus monkey [1]): Dose-dependent effect
Activity (Rattus norvegicus): Non-toxic
IC50 (Renin [2]): 0.9 nM
Activity (Canis familiaris [3]): 5.8%
inhibition (INH) [4]: Not Active
IC50 (Renin [5]): 6.3 nM
Activity (Canis familiaris [6]): -1.4%
Activity (Oryctolagus cuniculus [7]): -3.2%
inhibition (Cynomolgus monkey [8]): Dose-dependent effect
Activity (Oryctolagus cuniculus [9]): 2.7%
Activity (Oryctolagus cuniculus [10]): -1.3%
Ratio IC50 [11]: 0.8
concentration at 0.5 h [12]: 38100 ng/mL
Activity (Oryctolagus cuniculus [13]): 3.9%
Activity (Canis familiaris [14]): -5.4%
Activity (Oryctolagus cuniculus [15]): -1.3%
Activity (Heart): -5.8%

Source: ChEMBL document CHEMBL2384910, “Lead optimization of 5-amino-6-(2,2-dimethyl-5-oxo-4-phenylpiperazin-1-yl)-4-hydroxyhexanamides to reduce a cardiac safety issue: discovery of DS-8108b, an orally active renin inhibitor” (Bioorg Med Chem, 2013)
